The values below come from publication PMC3516921 (ChemMedChem, 2012).

Data set [1] can be described thus: Kinetic solubility. In kind it is physicochemical. The note with it: water with 5% DMSO, 18 h incubation.
Data set [2] has as its target human cannabinoid type 1 receptor (Homo sapiens, UniProt P21554). As to the kind of experiment: CB1 receptor competitive binding assay with [3H]CP-55,940.
Data set [3] has as its target human cannabinoid CB2 receptors (Homo sapiens, UniProt P34972). In words: [35S]GTPγS binding assay on hCB2-CHO cell membranes. In kind it is biochemical. Conditions: for Functional effect on [35S]GTPγS binding: hCB2-CHO cell membranes. Background: Binding of GTPγS marks nucleotide exchange on a G protein.
In data set [4] the target is human cannabinoid type 2 receptor (Homo sapiens, UniProt P34972). As to the kind of experiment: CB2 receptor competitive binding assay with [3H]CP-55,940. The note with it: for S.I. (selectivity index for CB2, Ki(CB1)/Ki(CB2)): Ki(CB1)/Ki(CB2) ratio.
Data set [5] in a line: Experimental logP determined by HPLC. In kind it is physicochemical. Conditions: RP-18 column; for logP Exp: HPLC, MeOH/H2O, extrapolated to zero organic solvent; for chromatographic logP: reversed-phase HPLC.
Data set [6] concerns formalin-induced nocifensive behaviour. In words: Formalin test of acute peripheral and inflammatory pain. In kind it is in vivo. The note with it: mice; for Effect on 2nd phase of formalin-induced nocifensive behaviour: 3 mg/kg ip, 15 min before formalin; for Effect of AM630 pre-treatment on the antinociceptive effect of the compound: compound 3 mg/kg ip + AM630 1 mg/kg ip 5 min before. An outline of the steps: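 Mice (n = 8–10 per group, randomly assigned) received test compound ip (1 or 3 mg/kg) or vehicle 15 min before formalin (1.25% in saline, 30 μl, dorsal hind paw). Where used, AM630 (1 mg/kg ip) was given 5 min before compound. A blinded observer timed lifting, favouring, licking, shaking and flinching in 5-min bins over 0–10 min (early phase) and 20–60 min (late phase). Analysis was one-way ANOVA with Tukey-Kramer.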

Data set [7] has as its system human liver microsomes. As to the kind of experiment: CYP-dependent in vitro metabolism in human liver microsomes. The class given is in vitro ADME. In general terms: Microsomes from liver hold many membrane-bound enzymes, among them those of drug oxidation.
In data set [8] the target is CB2 receptor (Homo sapiens, UniProt P34972). As to the kind of experiment: On-line screening on immobilized CB1/CB2-OT column. The class given is binding. Conditions: 0.25 nM [3H]-Win-55,1212 marker, 10 nM compound.
[9] abbreviates: read-out: CB1 Ki, mean ± SD, at least three experiments in duplicate.
Where [10] appears, read: read-out: CB2 Ki, mean ± SD, at least three experiments in duplicate.
The mark [11] stands for this setting: mean ± SD, at least three experiments in duplicate.

In brackets after ≈: the same amount, converted by molar mass. Read-outs that look alike come from different tables or passages of the source. A value given as a limit tells only on which side of the number the result lay.

One may read the Solubility as the dissolved amount per volume that the medium holds. A higher Solubility goes with much dissolved substance. The term Ki denotes a dissociation constant, usually derived from enzyme kinetics or from competition with a known ligand. As usually defined, the EC50 is the concentration at which the effect is half-maximal. Low values mean higher potency in that assay, high ones lower potency in that assay. In general, Emax refers to the greatest response seen or fitted, relative to the assay's reference. Take `CCCCCn1cc(-c2nnc(C34CC5CC(CC(C5)C3)C4)o2)c(=O)c2cc(-c3ccco3)ccc21` [Compound 12, 2-(Adamantan-1-yl)-5-[6-(furan-2-yl)-1,4-dihydro-4-oxo-1-pentylquinolin-3-yl]-1H-1,3,4-oxadiadole]: the Solubility in data set [1] amounted to 128 µg/mL (≈ 265 µM). Moreover, the inhibition constant Ki in data set [2] (setting [9]) was > 10000 nM. In data set [3] ([35S]GTPγS binding, 95% confidence limits in brackets), this compound displayed an EC50 of 57.6 nM. In data set [3], the “Functional effect on [35S]GTPγS binding” value is “inverse agonist effects”. Besides, the Emax in data set [3] (percentage change in [35S]GTPγS binding, 95% confidence limits in brackets) is −46.6% (−52.5 and −40.6%). Besides, the “S.I. (selectivity index for CB2, Ki(CB1)/Ki(CB2))” value in data set [4] is on record as > 1543. Also, the Ki in data set [4] (setting [10]) is 6.5 ± 2.2 nM. The “logP Exp” value in data set [5] is on record as 5.26. In addition, in data set [6], the “Effect on 2nd phase of formalin-induced nocifensive behaviour” value is “significant reduction” and the “Effect of AM630 pre-treatment on the antinociceptive effect of the compound” value is reported as “did not induce any change”.
Consider `CCCCCCC(C)(C)c1ccc([C@@H]2C[C@H](O)CC[C@H]2CCCO)c(O)c1` [CP55940, (−)-cis-3-[2-hydroxy-4-(1,1-dimethylheptyl)phenyl]-trans-4-(3-hydroxypropyl)cyclohexanol, reference compound], for which the Emax in data set [3] was 84.7%.
With `CC(O)CCCn1cc(-c2cn(C34CC5CC(CC(C5)C3)C4)nn2)c(=O)c2cc(-c3ccco3)ccc21` (stereo not shown) [Compound 32, 3-(1-Adamantyl-1H-1,2,3-triazol-4-yl)-6-(furan-2-yl)-1-(4-hydroxypentyl)quinolin-4(1H)-one], the Ki in data set [2] (setting [9]) is > 10000 nM; in data set [4] (setting [10]), 190 ± 10 nM. For the same compound, the “S.I. (selectivity index for CB2, Ki(CB1)/Ki(CB2))” value in data set [4] is given as > 52. In addition, in data set [4] (racemic form), the “Loss of potency versus parent compound 11” value is reported as 150 fold.
Consider `CCCCCn1cc(-c2nc(C34CC5CC(CC(C5)C3)C4)no2)c(=O)c2cc(Br)ccc21` [Compound 10, 3-(Adamantan-1-yl)-5-(6-bromo-1,4-dihydro-4-oxo-1-pentylquinolin-3-yl)-1,2,4-oxadiadole], for which the Ki is 208 ± 5.5 nM in data set [2] (setting [9]) and 2.7 ± 0.8 nM in data set [4] (setting [10]). Moreover, in data set [4], the “S.I. (selectivity index for CB2, Ki(CB1)/Ki(CB2))” value worked out at 76. Besides, the “logP Exp” value in data set [5] is given as 5.77.
On to `CCCCCn1cc(-c2nc(C34CC5CC(CC(C5)C3)C4)no2)c(=O)c2cc(-c3ccco3)ccc21` [Compound 13, 3-(Adamantan-1-yl)-5-[6-(furan-2-yl)-1,4-dihydro-4-oxo-1-pentylquinolin-3-yl]-1H-1,2,4-oxadiadole], for which, in data set [1], the Solubility came out at 7 µg/mL (≈ 14.5 µM). The Ki in data set [2] (setting [9]) came out at 33 ± 0.6 nM; in data set [4] (setting [10]), 0.4 ± 0.1 nM. Also, in data set [4], the “S.I. (selectivity index for CB2, Ki(CB1)/Ki(CB2))” value was 82. Also, the “logP Exp” value in data set [5] was 6.38.
For `CCCCCn1cc(-c2nnc(C34CC5CC(CC(C5)C3)C4)o2)c(=O)c2cc(Br)ccc21` [Compound 9, 2-(Adamantan-1-yl)-5-(6-bromo-1,4-dihydro-4-oxo-1-pentylquinolin-3-yl)-1,3,4-oxadiadole], the Ki in data set [2] (setting [9]) is > 10000 nM; in data set [4] (setting [10]) it was 250 ± 8.6 nM. In addition, the “S.I. (selectivity index for CB2, Ki(CB1)/Ki(CB2))” value in data set [4] is > 40. Also, in data set [5], the “logP Exp” value is on record as 5.15.
For `O=c1c(-c2cn(C34CC5CC(CC(C5)C3)C4)nn2)c[nH]c2ccc(-c3ccco3)cc12` [Compound 29, 3-(1-Adamantyl-1H-1,2,3-triazol-4-yl)-6-(furan-2-yl)quinolin-4(1H)-one], the “CB1 Ki” value in data set [2] (setting [11]) is given as “no affinity”. The Ki in data set [2] (setting [9]) and in data set [4] (setting [10]) was > 10000 nM each time. Also, in data set [4] (setting [11]), the “CB2 Ki” value is “no affinity”.
Usually chromatographic logP stands for lipophilicity estimated from chromatographic retention. Lower therefore signals lower lipophilicity. Take `CCCCCn1cc(-c2cn(C34CC5CC(CC(C5)C3)C4)nn2)c(=O)c2cc(-c3ccco3)ccc21` [Compound 11, 1-(Adamantan-1-yl)-4-[6-(furan-2-yl)-1,4-dihydro-4-oxo-1-pentylquinolin-3-yl]-1H-1,2,3-triazole]: the inhibition constant Ki in data set [2] was > 10000 nM. In data set [3], the Emax is -52% and the “Functional effect on [35S]GTPγS binding” value is recorded as “inverse agonist effects”. Also, the “Vmax (formation rate)” value in data set [7] (0.5 mg microsomal protein, 60 min incubation) is 0.16±0.01 nmol x min^−1 × mg^1 protein. For the same compound, in data set [7] (human liver microsomes), the “CYP isoforms involved in metabolism (inhibition study)” value was “CYP3A4 is the major isoform involved, while CYP1A and CYP2A are only partially implicated”. The Metabolite identified result in data set [7] (human liver microsomes, HPLC-MS) is listed as “side chain hydroxylated derivative 32 as its only metabolite”. In data set [5], this compound yielded a chromatographic logP of 5.18. Also, in data set [6], the “Effect on 2nd phase of formalin-induced nocifensive behaviour” value is reported as “significant reduction” and the “Effect of AM630 pre-treatment on the antinociceptive effect of the compound” value is recorded as “completely abolished”.
`CCCCCOc1nc2ccccc2cc1-c1cn(C23CC4CC(CC(C4)C2)C3)nn1` [Compound 16, 1-(Adamantan-1-yl)-4-[2-(pentyloxy)quinoline]-1H-1,2,3-triazole]: the Ki came out at 3415 ± 9.8 nM in data set [2] (read-out: CB1 Ki) and 12.6 ± 4.3 nM in data set [4] (setting [10]). In addition, in data set [4], the “S.I. (selectivity index for CB2, Ki(CB1)/Ki(CB2))” value stood at 271.
Take `CCCCCn1cc(-c2cn(C34CC5CC(CC(C5)C3)C4)nn2)c(=O)c2cc(-c3ccc(OC(C)C)cc3)ccc21` [Compound 5, 1-(Adamantan-1-yl)-4-[6-(4-(2-propyloxy)phenyl]-1,4-dihydro-4-oxo-1-pentylquinolin-3-yl]-1H-1,2,3-triazole]: the Ki in data set [2] is > 10000 nM. For the same compound, in data set [4], affinity was put at a Ki of 1680 ± 24.5 nM and the “S.I. (selectivity index for CB2, Ki(CB1)/Ki(CB2))” value was > 6. In data set [5], the chromatographic logP is 7.78.
In the case of `CCCCCn1cc(-c2cn(C34CC5CC(CC(C5)C3)C4)nn2)c(=O)c2cc(Br)ccc21` [Compound 8, 1-(Adamantan-1-yl)-4-(6-bromo-1,4-dihydro-4-oxo-1-pentylquinolin-3-yl)-1H-1,2,3-triazole], the Ki in data set [2] was > 10000 nM; in data set [4], 32.2 ± 1.2 nM. The same compound showed a chromatographic logP in data set [5] of 5.83.
With `CCCCCn1c(=O)c(-c2cn(C34CC5CC(CC(C5)C3)C4)nn2)cc2ccccc21` [Compound 15, 1-(Adamantan-1-yl)-4-(1-pentylquinolin-2(1H)-one)-1H-1,2,3-triazole], the figures for the Ki in data set [2] (setting [9]) and in data set [4] (setting [10]) were 321.9 ± 2.1 nM and 11.1 ± 3.6 nM, respectively. Also, in data set [4], the “S.I. (selectivity index for CB2, Ki(CB1)/Ki(CB2))” value was found to be 29.
With `CCCCCn1cc(-c2nc(C34CC5CC(CC(C5)C3)C4)no2)c(=O)c2cc(-c3ccc(OC(C)C)cc3)ccc21` [Compound 7, 3-(Adamantan-1-yl)-5-[6-(4-(2-propyloxy)phenyl]-1,4-dihydro-4-oxo-1-pentylquinolin-3-yl]-1,2,4-oxadiadole], the Ki in data set [2] (setting [9]) and in data set [4] (setting [10]) was > 10000 nM in each case. Further, the “logP Exp” value in data set [5] was 7.71. The “Displacement of marker ligand from OT column” value in data set [8] is given as “very little displacement”.
